This note sets out measurements from PMC3920694 (Iranian Journal of Pharmaceutical Research : IJPR, 2013).

Data set [1] has as its system MCF7 (Human breast adenocarcinoma). Description: LDH assay cytotoxicity, MCF7. It counts as cell-based.
The subject of data set [2] is HepG2 (Human hepatocyte cancer cell line). Briefly: LDH assay cytotoxicity, HepG2. It counts as cell-based. Particulars: HepG2, read-out: IC50 HepG2.
In data set [3] the test system is PC3 (Human prostate adenocarcinoma). Briefly: LDH assay cytotoxicity, PC3. The format is cell-based.
Data set [4] concerns HT29 (Human colon carcinoma). Briefly: LDH assay cytotoxicity, HT29. It counts as cell-based. The note with it: HT-29, read-out: IC50 HT29.
Data set [5] concerns Hela (Human cervix carcinoma). Briefly: LDH assay cytotoxicity, Hela. It counts as cell-based. The note with it: read-out: IC50 Hela.
The test system of data set [6] is HL60 (Human promylocyteic leukemia). Briefly: LDH assay cytotoxicity, HL60. The note with it: HL-60, read-out: IC50 HL60. The format is cell-based.
In data set [7] the test system is K562 (Human chronic myelogenom leukemia). Briefly: LDH assay cytotoxicity, K562. It counts as cell-based. Particulars: K562, read-out: IC50 K562.
Data set [8] deals with Jurkat (Human Acute T-cell leukemia). Description: cells. It counts as cell-based. Particulars: read-out: IC50 Jurkat.
The test system of data set [9] is HUVEC (Human umbilical vein endothelial cell). Briefly: LDH assay cytotoxicity, HUVEC. It counts as cell-based. Particulars: read-out: IC50 HUVEC.
Data set [10] concerns cancer cell lines (PC3, HT29, Hela, HL60, Jurkat, K562, MCF7, HepG2). Briefly: LDH assay cytotoxicity, span over the eight cancer cell lines. The format is cell-based. The note with it: Homo sapiens, read-out: IC50 on cancer cell lines (range over the eight lines). The method in brief: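 Cells grown in DMEM with 10% FBS and penicillin/streptomycin at 37°C, 5% CO2. Test compound at 1, 5, 10, 25, 50 and 100 μM for 24 and 48 h. Medium transferred and mixed with LDH reagent plus catalyst (1:45), 30 min in the dark at room temperature. Absorbance read at 490 nm with 630 nm background subtraction. Cell-free medium served as negative control.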

For data set [11], the system named is PC3 (Human prostate adenocarcinoma). Briefly: Trypan blue exclusion, PC3. The format is cell-based. The note with it: 48 h; Figure 4. The essentials:
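Cells kept in DMEM with 10% FBS and antibiotics at 37°C, 5% CO2. About 0.75 × 10^5 cells/mL were seeded in 6-well plates and exposed to test compound at several concentrations for 48 h. Cells were then collected, resuspended in 0.4% trypan blue, and unstained cells counted by inverted microscopy. Percent viability was expressed relative to a temozolomide reference control.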

Data set [12] relates to leukemia cell lines (HL60, K562 and Jurkat). Briefly: Trypan blue exclusion, leukemia cell lines. It counts as cell-based, Human. The note with it: 48 h; compared with structural isomer A; Figures 7-9.
The mark [13] stands for this setting: Homo sapiens, read-out: IC50 PC3, LDH assay, incubation 24 and 48 h described.

The IC50 is the point on the concentration scale where inhibition reaches its midpoint.

Like-named read-outs stand apart in the source and are kept apart here.

`CCOc1ccccc1N=NNc1ccccc1OCC` [C, 1,3-bis(2-ethoxyphenyl)triazene]: the concentration for half-maximal inhibition (IC50) worked out at 0.59 ± 0.12 µM in data set [1] (read-out: IC50 MCF7, LDH assay, incubation 24 and 48 h described); 3.33 ± 1.3 µM in [2]; 0.59 µM in data set [3] (setting [13]); 0.56 ± 0.2 µM in data set [3] (read-out: IC50 PC3, LDH assay, incubation 24 and 48 h described); 2.55 ± 1.33 µM in data set [4]; 2.54 ± 1.2 µM in data set [5]. The IC50 in data set [6] is 2.62 ± 0.96 µM; in data set [7], 1.66 ± 0.8 µM; in data set [8] it was 1.69 ± 1.02 µM; in [9] it was 12.6 ± 2.8 µM; in data set [10], 0.56 to 3.33 µM. Further, the “cytotoxic activity on PC3 by trypan blue exclusion” value in data set [11] is listed as “high”.

Take `COc1ccccc1N=NNc1ccccc1OC` [F, 1,3-Bis(2-methoxyphenyl)triazene]: the IC50 in [2] was 1.45 ± 0.65 µM; in data set [3] (setting [13]), 7 ± 2.2 µM; in [4] it was 2.26 ± 1.52 µM; in data set [5], 6.85 ± 2.8 µM; in data set [6] it was 1.3 ± 0.5 µM; in [7], 1.66 ± 0.49 µM. The IC50 in [8] stood at 1.61 ± 0.9 µM; in data set [9], 4.59 ± 1.76 µM.

Consider `O=[N+]([O-])c1ccc(N=NNCCO)cc1` [E, 1-(4-nitrophenyl)-3-(2-hydroxyethyl)triazene], for which the IC50 was found to be 4.2 ± 1.2 µM in [2]; 3 ± 1.01 µM in data set [3] (setting [13]); 8.25 ± 2.2 µM in data set [4]; 15.5 ± 3.01 µM in data set [5]; 2.81 ± 0.99 µM in data set [6]; 9.87 ± 2.08 µM in data set [7]. Further, the half-inhibitory concentration (IC50) in data set [8] was 4.5 ± 1.67 µM; in data set [9], 5.05 ± 1.8 µM; in [10] it was 3 to 15.5 µM.

`O=[N+]([O-])c1ccc(N=NNc2cccc(O)c2)cc1` [A, 1-(4-nitrophenyl)-3-(3-hydroxyphenyl)triazene]: the IC50 in [2] stood at 1.12 ± 0.3 µM; in [3] (setting [13]) it was 1.24 ± 0.2 µM; in data set [4] it was 2.82 ± 0.49 µM; in [5] it was 8.87 ± 2.1 µM; in data set [6], 2.3 ± 0.51 µM; in data set [7] it was 2.1 ± 0.7 µM. For the same molecule, the IC50 was 1.2 ± 0.4 µM in [8] and 4.4 ± 1.31 µM in data set [9].

For the molecule `c1ccc(N=NNc2ccccc2)cc1` [G, 1,3-diphenyltriazene], the IC50 amounted to 1.57 ± 0.34 µM in data set [1] (Homo sapiens, MCF7, read-out: IC50 MCF7); 3.94 ± 1.45 µM in data set [2]; 4.13 ± 1.8 µM in data set [3] (Homo sapiens, read-out: IC50 PC3); 9.4 ± 2.3 µM in [4]; 4.88 ± 1.5 µM in data set [5]; 3.4 ± 1.96 µM in [6]. For the same molecule, the results for the IC50 in data set [7], in [8] and in data set [9] were 6.33 ± 2.41 µM, 5.53 ± 1.44 µM and 7.43 ± 2.1 µM, respectively.

With `Cn1nnc2c(C(N)=O)ncn2c1=O` [TMZ, Temozolomide, reference compound], the IC50 turned out to be 2.59 ± 1.3 µM in data set [2]; 1.39 ± 0.69 µM in [3] (setting [13]); 17.2 ± 3.2 µM in data set [4]; 8.88 ± 2.2 µM in data set [5]; 3.54 ± 1.56 µM in data set [6]; 3.82 ± 1.6 µM in [7]. Besides, the IC50 worked out at 2.07 ± 1.34 µM in data set [8] and 4.85 ± 1.78 µM in [9].

For the molecule `N#Cc1ccccc1N=NNc1ccccc1C#N` [D, 1,3-bis (2-cyanophenyl) triazene], the IC50 in data set [2] was found to be 1.49 ± 0.42 µM; in [3] (setting [13]), 1.04 ± 0.11 µM; in data set [4] it was 2.03 ± 1.05 µM; in data set [5] it was 2.39 ± 1.35 µM; in data set [6], 1.34 ± 0.44 µM; in data set [7] it was 1.04 ± 0.38 µM. Moreover, the IC50 in data set [8] was found to be 1.44 ± 0.71 µM; in [9], 1.14 ± 0.4 µM.

As to `O=[N+]([O-])c1ccc(N=NNc2ccccc2O)cc1` [B, 1-(4-nitrophenyl)-3-(2-hydroxyphenyl)triazene], the IC50 is 1.89 ± 0.78 µM in data set [2]; 3.29 ± 1.3 µM in data set [3] (setting [13]); 3.37 ± 1.65 µM in data set [4]; 4.2 ± 1.4 µM in data set [5]; 1.36 ± 0.34 µM in [6]; 1.13 ± 0.67 µM in data set [7]. For the same molecule, the half-maximal inhibitory concentration (IC50) in data set [8] amounted to 1.05 ± 0.98 µM; in [9], 3.22 ± 1.1 µM. Further, in data set [12], the “effectiveness on leukemia cell lines (HL60, K562 and Jurkat) by trypan blue exclusion” value is “more effective”.
